Results pooled from the literature.
Compare with care: the assays were run in different laboratories. pIC50: −log10 of the molar value. ≈ marks a conversion by molar mass, not a printed value.

Structure (SMILES) | target or system | assay | system | setting | measurement | value
CC(C=CC(O)=C1C(=O)CNC1=O)=CC(C)C1OC2(C)OC(C(O)C=C2C)C1C (stereo not drawn) | Bacillus cereus | microbial growth | – | – | MIC | > 100 µM
CC(C)C[C@H](NC(=O)[C@H](Cc1c[nH]c2ccccc12)NC(=O)[C@H](C)NC(=O)OCc1ccccc1)C(=O)C(=O)Nc1ccccc1 | RPMI-8226 | cell growth or viability, MTS | – | 72 h | pIC50 | 6.12
O=c1cccc(C2CCCCC2)n1O | Cryptococcus gattii | microbial growth | – | – | MIC80 | 1.7 µM (≈ 0.329 µg/mL)
CS(=O)(=O)c1ccc([C@@H](O)[C@@H](CF)NC(=O)C(Cl)Cl)cc1 | Salmonella enterica | microbial growth | CHOLERAESUIS | 20 h, pH 5.5 | MIC | 4 µg/mL
COc1ccc(Cc2cc(C)cc(=O)n2O)cc1 | Cryptococcus gattii | microbial growth | – | – | MIC80 | 2.3 µM (≈ 0.564 µg/mL)
CCCCCCCCCCCC(=O)OC[C@H]1O[C@@H](n2cc(C)c(=O)[nH]c2=O)C[C@@H]1O | Bacillus cereus | microbial growth, broth dilution | – | – | MIC | 4 µg/mL
CC1=NN(CNc2ccccn2)C(=O)C1=NNn1c(-c2ccccc2)nc2ccccc2c1=O | Salmonella enterica | microbial growth, broth dilution | PARATYPHI | 24 h | MIC | 55.2 µM
CC(=O)c1cccc(NC(=O)C(=O)[C@H](CC(C)C)NC(=O)[C@H](CC(C)C)NC(=O)[C@H](CC(C)C)NC(=O)OCc2ccccc2)c1 | RPMI-8226 | cell growth or viability, MTS | – | 72 h | pIC50 | 7.31
Cc1cc(NS(=O)(=O)c2ccc(N)cc2)no1 | Salmonella enterica | microbial growth | CHOLERAESUIS | 20 h, pH 7.2 | MIC | 2050 µg/mL
COc1cc(Cc2cnc(N)nc2N)cc(OC)c1OC | Shigella dysenteriae | microbial growth, broth dilution | – | 24 h | MIC | 16 µg/mL
O=C(N[C@H](CO)[C@H](O)c1ccc([N+](=O)[O-])cc1)C(Cl)Cl | Salmonella enterica | microbial growth | CHOLERAESUIS | 20 h, pH 7.2 | MIC | 4 µg/mL
CC[C@H]1OC(=O)[C@H](C)[C@@H](O[C@H]2C[C@@](C)(OC)[C@@H](O)[C@H](C)O2)[C@H](C)[C@@H](O[C@@H]2O[C@H](C)C[C@H](N(C)C)[C@H]2O)[C@](C)(O)C[C@@H](C)C(=O)[C@H](C)[C@@H](O)[C@]1(C)O | Bacillus cereus | microbial growth | – | – | MIC | 3.13 µM
CCCCCCCCCCCC(=O)OC[C@H]1O[C@@H](n2cc(C)c(=O)[nH]c2=O)C[C@@H]1OC(=O)c1ccc(C(C)(C)C)cc1 | Bacillus cereus | microbial growth, broth dilution | – | – | MIC | 2 µg/mL
CC1=NN(CNC(=O)c2ccccn2)C(=O)C1=NNn1c(-c2ccccc2)nc2ccccc2c1=O | Salmonella enterica | microbial growth, broth dilution | PARATYPHI | 24 h | MIC | 104 µM
C=C(C)[C@H]1Cc2c(ccc3c2O[C@@H]2COc4cc(OC)c(OC)cc4[C@@H]2C3=O)O1 | ReNcell VM | cell growth or viability, imaging | – | 24 h | pIC50 | ~6.55
